Source: PubChem BioAssay
This is a sample that favours compounds with a hit; in the whole collection about 2.9% have one here.
CHO-K1 Ca PAM: nonselective calcium activators in parental CHO-K1 cells, primary screen, counter-screen for M1 PAM project, cell-based, Fluo-8 calcium fluorescence, full deck, 1536-well. AID 602247, 2012. 0.02% of 360,000 active. activation, % at 3 µM. ATP EC20; 0% at ATP EC20, 100% at ATP max;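 active means activation above the run cutoff, the mean activation of all test compounds plus 3 SD, cut at about 40% in these data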;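 further: peak over basal fluorescence ratio in a 140 s read after ATP addition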
OX1R antag-1: antagonists of human orexin 1 receptor (OX1R); OX1R-expressing cells, FRET antagonist read-out; inhibition, % at 6.6 µM; 1.8% of 330,000 active; AID 485270, 2010; in the data active means inhibition mostly above about 38%, no sharp cut-off; inactive means mostly below about 40%;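 further: 0% = agonist challenge alone and 100% = reference antagonist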
Target sequence (O43613 whole entry, looked up): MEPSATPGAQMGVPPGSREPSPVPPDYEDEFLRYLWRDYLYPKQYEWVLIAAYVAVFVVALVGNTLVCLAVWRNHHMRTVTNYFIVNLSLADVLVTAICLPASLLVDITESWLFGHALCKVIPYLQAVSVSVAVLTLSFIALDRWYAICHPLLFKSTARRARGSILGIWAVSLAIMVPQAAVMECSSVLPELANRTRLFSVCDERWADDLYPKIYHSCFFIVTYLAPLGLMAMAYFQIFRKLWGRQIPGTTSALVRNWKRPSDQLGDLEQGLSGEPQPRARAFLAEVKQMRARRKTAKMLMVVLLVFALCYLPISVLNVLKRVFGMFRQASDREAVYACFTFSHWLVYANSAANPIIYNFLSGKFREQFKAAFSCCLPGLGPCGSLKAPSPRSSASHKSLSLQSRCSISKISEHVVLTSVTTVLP
CHO parental Ca: ATP-evoked calcium signal inhibitors, parental CHO, primary screen, counter-screen for OX1R antagonist project, cell-based, fluorescence, Fluo-8 calcium dye. inhibition, % at 5.6 µM. 0.63% of 330,000 active. parental CHO-K1, ATP-induced calcium, Fluo-8 fluorescence;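 active means inhibition above that plate's mean sample inhibition plus 3 SD, cut at about 26% in these data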;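 further: 0% = ATP-challenged DMSO wells and 100% = DMSO wells without ATP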
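Test system: parental CHO cells; detection: calcium-sensitive Fluo-8 fluorescence; evaluation: percent inhibition of calcium signal; also added: ATP as calcium-mobilizing challenge; repeats: one well per compound; control set: ATP-challenged DMSO wells low, unchallenged DMSO wells high; compound: single nominal dose of 5.6 µM per compound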
M1 ag parental: counter-screen for M1 agonists: effect in parental CHO-K1 cells; activation, % at 3 µM; 0.48% of 360,000 active; AID 602248, 2012; Fluo-8 calcium fluorescence; scaled to maximal ATP response, vehicle zero; in the data active means activation above about 15%;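 further: untransfected CHO-K1 host cells lacking M1 receptor as counterscreen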
OX1R antag-2: OX1R (HCRTR1) antagonists, primary screen, fluorescence, CHO/OX1R cells, Fluo-8 calcium, orexin A. 0.43% of 330,000 active. AID 434989, 2010. Orexin/Hypocretin receptor type 1 (Homo sapiens), O43613. inhibition, % at 5 µM. Fluo-8 calcium fluorescence;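 active means inhibition above its plate's threshold, mean inhibition of all tested compounds on the plate plus 3 SD, cut at about 37% in these data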;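 further: 0% = orexin A challenge wells and 100% = SB-334867-A antagonist wells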
CHO-K1 Ca antag: nonselective inhibitor or artifact in parental CHO-K1 cells | 0.6% of 360,000 active | ATP-induced calcium, Fluo-8 fluorescence | inhibition, % at 3 µM | AID 602250;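 active means inhibition above a per-plate cutoff, the plate's mean sample inhibition plus 3 SD, cut at about 24% in these data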;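 further: 0% = DMSO plus EC80 ATP and 100% = DMSO alone without ATP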
The depositor's hits bear a star; · = not tested or not shown.

SMILES	CHO-K1 Ca PAM	OX1R antag-1	CHO parental Ca	M1 ag parental	OX1R antag-2	CHO-K1 Ca antag
CC(=O)Nc1ccc(NC(=O)C(NS(=O)(=O)c2cccc3nsnc23)C(C)C)cc1 (stereo not drawn)	5.9	55.9*	-11.9	-0.2	-24.6	-1.4
CCCCNC(=O)NCCN1CCOCC1	8.3	9.0	-2.5	1.4	-9.9	-7.4
N#Cc1c(-c2ccc([N+](=O)[O-])cc2)nc2n(c1=O)CCS2	11.9	64.8*	-2.8	5.8	-4.6	-14.2
COc1ccc(C(=O)Nc2nc3c(s2)Cc2cc(OC)ccc2-3)cc1	-3.2	15.1	-3.8	0.2	-19.9	3.4
CC(=O)Nc1cccc(NC(=O)c2ccccc2Cl)c1	8.8	·	·	0.1	·	0.2
N#CCC(=O)N/N=C/c1cc([N+](=O)[O-])ccc1N1CCOCC1	-15.4	19.2	-7.9	0.0	-14.3	25.8*
COCCn1c(SCC(=O)N2CCCc3ccccc32)nc2ccccc2c1=O	9.1	53.0*	-9.2	2.0	2.3	0.5
CN(CC(=O)Nc1ccccc1Cl)C(=O)COC(=O)c1cccs1	0.1	14.8	-1.3	0.3	-10.7	-7.2
O=C(COc1ccc(F)cc1Cl)Nc1ccccc1C(=O)N1CCCCC1	-17.7	25.1	98.9*	0.3	-35.4	17.3
COc1cccc2cc(C(=O)NCc3ccccc3Br)c(=O)oc12	12.3	18.6	2.5	0.1	-17.3	-1.4
Cc1cc([N+](=O)[O-])nn1CC(=O)Nc1cccc2nonc12	12.6	36.7	-6.6	0.9	-19.7	-31.9
CN(Cc1ccccc1)C(c1ccnc2ccccc12)c1nnnn1-c1ccc2c(c1)OCCO2 (stereo not drawn)	9.1	·	·	1.5	·	-1.6
CC(C)CCNC(=O)CN(C)S(=O)(=O)c1cccc2nsnc12	9.8	52.0	-0.8	0.4	-42.0	1.5
Cc1csc(=O)n1CC(=O)OCc1cccc2ccccc12	14.7	45.9*	-23.1	1.1	1.6	2.8
O=C(OCC(=O)N1CCCC1=O)c1ccc(Cl)cc1[N+](=O)[O-]	-29.0	57.9*	6.8	0.5	-3.8	19.7
CN(CC(=O)Nc1ccccc1Cl)C(=O)COC(=O)c1ccc([N+](=O)[O-])s1	10.2	43.5*	-0.5	1.4	-10.0	-18.2
O=C(c1ccco1)N1CCN(c2ccc(Cl)cc2)CC1	15.2	17.9	-8.3	0.9	-10.5	-6.9
Nc1ccc2c3c(cccc13)CC2	13.6	12.8	60.1*	14.3	70.7*	11.8
Cc1cn([C@H]2C[C@H](O)[C@@H](CCC(=O)NCc3cccs3)O2)c(=O)[nH]c1=O	-8.2	·	·	0.2	·	24.1*
COc1cccc(NC(=O)C2CCCN(S(=O)(=O)c3cccc4nsnc34)C2)c1 (stereo not drawn)	8.4	85.0*	-14.3	1.7	22.8	4.8
O=C(CSc1nc2[nH]ncc2c(=O)n1-c1ccccc1)N1CCCCCC1	·	9.4	-9.7	·	-21.8	·
CCc1ccc(C(C(=O)NC2CCCC2)N(C(=O)c2csnn2)C2CC2)cc1 (stereo not drawn)	15.3	40.8	-14.5	1.6	-25.2	-17.4
COC(=O)C1=C(C(=O)OC)[C@@H]2N(C)c3ccc(OC)cc3[C@@]23C[C@@H](C(=O)OC)N(C(=O)c2ccco2)C3=N1	5.4	19.4	-13.0	0.0	3.2	-11.6
C=CCN(C(=O)c1csnn1)C(C(=O)NCc1ccccc1)c1c(F)cccc1Cl (stereo not drawn)	4.2	18.5	-9.9	0.1	-8.0	-10.7
O=C(Nc1cccc2ccccc12)/C(=C/c1cccc([N+](=O)[O-])c1)NC(=O)c1cccs1	-6.5	66.7	-10.0	4.1	19.8	13.1
SMILES	CHO-K1 Ca PAM	OX1R antag-1	CHO parental Ca	M1 ag parental	OX1R antag-2	CHO-K1 Ca antag
CC(NC(=S)Nc1ccc(F)cc1)C(c1cccs1)N1CCOCC1 (stereo not drawn)	-4.3	-9.9	-18.6	0.5	-25.7	17.8
O=C1CCC[C@@H]2Cc3[nH]c4c(Cl)ccc(Cl)c4c3[C@@H]3CCN1[C@H]23	-5.7	34.0	-15.3	0.0	-13.9	9.6
COc1cc(/C=C(\C#N)C(=O)NCCc2ccccc2)cc(OC)c1O	3.0	18.1	12.8	5.4	5.5	-12.1
CCOC(=O)C(Sc1cc(-c2ccccc2)nc2ncnn12)C(C)=O (stereo not drawn)	20.0	3.5	-14.6	2.3	-13.1	-4.7
CCC(CC)C(=O)N(C)c1c(C)nc2c(OCC3CCCCC3)cccn12	5.8	·	·	0.0	·	12.5
O=c1cc(/C=C/c2ccccc2)oc2c1ccc1ccccc12	31.9	56.1*	-26.3	0.6	-25.5	-13.6
S=C(NCCCc1ccccc1)Nc1ccccc1Cl	-8.4	33.0	17.6	15.3*	9.0	19.8
CCOc1ccc(OCCC(=O)NNC(=O)c2ccccc2Cl)cc1	-7.7	14.6	-15.8	0.2	-17.6	-1.7
Cc1cc(C)c(OCC(=O)Nc2ccc3c(c2)OCO3)cc1C	-6.2	7.5	44.3*	-0.1	-4.0	8.9
N/C(=N/OC(=O)c1ccc(Cl)cc1)c1ncc([N+](=O)[O-])s1	-24.9	5.4	-3.8	-0.3	-14.0	29.2*
N#C/C(=C\c1c[nH]c2ccc(Br)cc12)c1ccccn1	10.9	82.5*	-17.5	0.4	60.5*	-11.7
CC(NC(=O)c1ccco1)C(=O)N1CCN(c2cccc(Cl)c2)CC1 (stereo not drawn)	-16.9	3.1	-6.8	0.6	-13.6	1.5
CCN(CC)CCCNC(=O)CCC(=O)NNc1nc2ccccc2c2nc(C)nn12	9.5	7.5	11.4	-0.1	-1.1	-4.8
COc1cccc(CCNC(=O)CCc2nnc(Cc3cc(OC)ccc3OC)o2)c1	15.4	11.5	-1.9	0.6	-22.0	-12.1
Cc1ccc(Nc2ncnc3c2oc2ccccc23)cc1	-5.2	54.0	-6.3	0.4	-14.6	-3.6
Cc1ccc([N+](=O)[O-])cc1S(=O)(=O)Nc1cccc(S(=O)(=O)Nc2ccccc2C(=O)O)c1	15.7	-4.2	-2.6	0.9	13.4	-6.1
O=C(Nc1ccc(Cl)cc1)Nc1csc([N+](=O)[O-])c1	2.4	83.1*	65.1*	16.5*	65.0*	15.5
CCCCNc1nc(CC)c2c(c1C#N)CCCC2	4.0	17.9	-8.1	0.1	-9.6	9.8
Cc1cccc(N2CC(C(=O)NCC3COc4ccccc4O3)CC2=O)c1C (stereo not drawn)	11.5	8.0	-27.6	1.1	-24.2	-15.9
COc1ccc(CC(NC(C)=O)C(=O)NC2CCN(c3c(Cc4ccccc4)c(C)nc4ncnn34)CC2)c(OC)c1 (stereo not drawn)	16.8	6.5	-22.3	3.0	-2.8	-20.1
O=C(CCOc1ccccc1)Nc1cccc(S(=O)(=O)Nc2ccccc2Cl)c1	12.7	54.8	36.8*	6.6	57.0*	-3.6
Nc1ccc(C(=O)OCC(=O)N2CCOCC2)cc1[N+](=O)[O-]	13.6	49.4*	2.8	0.1	5.8	-3.1
O=C(CCC1CCN(C(=O)CC2=CCCCC2)CC1)NCc1ccc(F)cc1	-10.0	·	·	1.6	·	-4.0
